# Shown are actives, neighbours in structure and some others; about 2% of the full set was active somewhere.
# DNMT1 inh = inhibitors of human DNMT1 | DNMT1 molecular beacon, Hinp1I cleavage, fluorescence | inhibition (reported as % activation of signal), % at 10 µM | 360,000 compounds, 0.83% hits | AID 588458; in the data active means inhibition above about 50%
# Target sequence (P26358 504-1616 limits assumed): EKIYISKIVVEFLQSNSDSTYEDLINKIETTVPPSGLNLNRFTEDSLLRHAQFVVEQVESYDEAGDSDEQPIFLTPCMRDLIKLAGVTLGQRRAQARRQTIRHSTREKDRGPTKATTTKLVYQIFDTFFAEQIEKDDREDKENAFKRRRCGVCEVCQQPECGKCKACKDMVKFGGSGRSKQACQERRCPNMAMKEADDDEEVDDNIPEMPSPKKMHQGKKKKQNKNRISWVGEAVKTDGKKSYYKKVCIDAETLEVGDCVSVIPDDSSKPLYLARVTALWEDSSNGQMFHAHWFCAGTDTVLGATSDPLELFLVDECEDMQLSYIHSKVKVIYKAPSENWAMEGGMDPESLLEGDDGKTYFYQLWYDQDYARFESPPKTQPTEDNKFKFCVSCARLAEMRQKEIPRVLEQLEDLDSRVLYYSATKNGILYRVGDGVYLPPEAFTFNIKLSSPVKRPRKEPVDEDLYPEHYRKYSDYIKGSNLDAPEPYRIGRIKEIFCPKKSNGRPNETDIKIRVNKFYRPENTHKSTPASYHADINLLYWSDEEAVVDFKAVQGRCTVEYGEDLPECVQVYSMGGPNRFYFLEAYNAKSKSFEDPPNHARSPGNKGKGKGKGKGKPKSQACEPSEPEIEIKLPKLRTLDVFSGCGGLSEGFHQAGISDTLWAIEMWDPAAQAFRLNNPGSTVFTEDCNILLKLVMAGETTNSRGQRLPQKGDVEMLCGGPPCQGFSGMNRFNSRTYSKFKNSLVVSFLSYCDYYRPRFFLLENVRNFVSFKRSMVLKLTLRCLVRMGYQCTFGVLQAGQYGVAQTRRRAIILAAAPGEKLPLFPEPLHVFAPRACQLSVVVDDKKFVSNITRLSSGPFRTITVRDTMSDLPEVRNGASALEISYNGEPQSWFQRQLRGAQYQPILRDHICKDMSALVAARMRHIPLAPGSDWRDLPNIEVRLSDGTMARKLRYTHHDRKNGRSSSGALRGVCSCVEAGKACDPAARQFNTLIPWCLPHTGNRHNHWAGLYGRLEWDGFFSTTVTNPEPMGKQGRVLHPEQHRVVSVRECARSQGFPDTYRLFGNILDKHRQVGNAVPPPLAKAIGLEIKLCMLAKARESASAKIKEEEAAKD
# LMPTP inh = LMPTP (human) inhibition. P24666. recombinant LMPTP-A, OMFP fluorogenic substrate, fluorescence intensity. inhibition, % at 20 µM. 360,000 compounds, 0.22% hits;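 active means compounds that cut the enzyme signal by at least half of the control window in the single-dose screen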;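 further: plate controls were DMSO wells with enzyme plus substrate for no effect and substrate without enzyme for full effect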
#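 Test system: LMPTP-A, protein tyrosine phosphatase of low molecular weight; Input: 0.625 nM enzyme; Incubation: 50 min dark incubation at room temperature; Signal: endpoint fluorescence intensity from OMFP dephosphorylation; Read-out basis: % inhibition versus control wells.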
# STEP block = blocks human striatal-enriched tyrosine phosphatase | inhibition, % at 20 µM | AID 588621 | P54829 | 360,000 compounds, 0.25% hits | recombinant STEP, OMFP fluorogenic substrate, fluorescence;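 active means inhibition at 20 µM, scaled per plate between control wells, above about 37%, limit read from the data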;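 further: 0% = DMSO with enzyme and substrate and 100% = substrate only without enzyme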
#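 medium = Bis-Tris buffer pH 6.0, 2.5 mM DTT, 0.005% Tween 20 | test system = STEP (striatal-enriched tyrosine phosphatase) enzyme, cell-free | measure = normalized % inhibition | compound dosing = 20 µM, 1% DMSO | also added = 25 µM OMFP | schedule = reaction 20 min, ambient temperature | measured by = fluorescence read at 480 nm ex / 540 nm em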
# Scp-1 inhibitor = Scp-1 (human) phosphatase inhibition; AID 493091; Recombinant Scp1, phosphopeptide, malachite green phosphate absorbance; 340,000 compounds, 0.88% hits; Q9GZU7; inhibition, % at 20 µM;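 active means inhibition above about 50% at 20 µM, limit read from the data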;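 further: plate controls were DMSO wells with enzyme for no effect and wells lacking enzyme for full effect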
#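 Test system: SCP-1 phosphatase catalytic domain, residues 76-261; measured by: colorimetric phosphate reagent with accelerator and stabiliser, absorbance at 630 nm; timing: enzyme reaction 45 min at room temperature, colour 5 min, stabilisation 30 min; also added: Phosphorylated 17-residue peptide substrate; compound dosing: one concentration, 20 µM, with 1.0% DMSO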
# Rpn11 inh = inhibitors of human proteasome Rpn11; O00487; human 26S proteasome, Ub4-pepOG fluorescence polarization; 20S core pre-blocked with epoxomicin; inhibition, % at 20 µM; 360,000 compounds, 0.59% hits; AID 588493;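 active means inhibition at 20 µM, scaled to each plate's controls, above about 33%, limit read from the data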
# STEP inh conf = confirmation of human STEP phosphatase inhibitors; AID 623866; shares compounds with STEP block; 520 compounds, 32% hits; inhibition, % at 20 µM; recombinant STEP, OMFP fluorogenic substrate, fluorescence; call rule not given here;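 further: 0% = enzyme with substrate plus DMSO and 100% = substrate without enzyme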
# * hit, by the source's call; x = not tested or not shown.
SMILES,DNMT1 inh,LMPTP inh,STEP block,Scp-1 inhibitor,Rpn11 inh,STEP inh conf
CCc1ccccc1NC(=O)C1CCN(c2cnccn2)CC1,0.1,-2.1,0.7,-4.7,1.2,x
O=S(=O)(c1ccccc1)N1CCN(C(=S)NCCCN2CCOCC2)CC1,1.7,-3.5,48.7*,4.8,-0.3,14.1
CNC(=S)Nc1ccccc1-c1ccccc1,10.5,-2.2,41.0*,-4.1,1.4,5.8
O=C(OCC(=O)N1CCc2ccccc2C1)c1ccc(O)cc1,0.0,0.9,-1.1,-9.0,0.2,x
COc1ccc(NC(=S)N(CCCN2CCC(C)CC2)Cc2cccs2)cc1Cl,-3.3,-0.4,56.2*,-4.2,-5.3,27.0*
CNC(=O)CC1C(=O)N(Cc2ccccc2)C(=S)N1NC(=O)c1cccc(F)c1 (stereo unspecified),1.9,-2.8,1.8,-4.4,-2.1,x
CCCn1c(/C=C/c2ccccc2)nc2ccccc21,0.8,15.3,-2.5,-6.1,5.0,x
COc1cc(/C=C(\C#N)c2nc3ccccc3s2)cc([N+](=O)[O-])c1O,0.5,10.2,7.1,21.2,27.4,x
S=C(NCCc1ccccc1)Nc1c(Cl)cccc1Cl,1.1,1.0,95.7*,17.1,10.0,50.5*
Cc1cccc(C(=O)NCC(=O)N(C)Cc2nc3ccccc3c(=O)[nH]2)c1,2.9,-0.3,97.1*,-2.4,-2.0,5.0
CSc1ccc(C(=S)N2CCN(CCO)CC2)cc1,-2.7,0.1,53.9*,-2.7,0.6,29.0
Cc1cc([N+](=O)[O-])c2[nH]c(C(=O)N/N=C/c3ccccc3C(=O)O)c(-c3ccccc3)c2c1,0.6,0.4,73.3*,2.4,6.0,23.5
CCN(CC)CCNC(=O)/C(=C/c1cn(C)c2ccccc12)NC(=O)c1ccc(OC)c(OC)c1,2.3,0.1,4.1,-9.8,-0.4,x
COc1ccc(/C=C2/C(=O)N(c3ccccc3)N=C2C)cc1OC,-10.8,6.7,0.6,-12.1,3.4,x
C=CCn1c(C)cc(C)c(C#N)c1=O,-0.5,0.8,-5.3,-4.9,-4.3,x
Cn1c(SCC(=O)N2CCCC2)nc2cccnc21,2.0,0.6,51.7*,-6.0,5.0,1.2
COc1cc(/C=C2\SC(=Nc3ccc(O)cc3)NC2=O)cc(OC)c1OC,x,x,x,-0.7,x,x
CS(=O)(=O)c1ccc(Cl)c(NC(=O)c2cccc(-n3cnnn3)c2)c1,-0.8,-0.7,-0.5,-0.4,-1.2,x
COc1ccc(Br)cc1CN(C)C(=O)c1cnc(C)cn1,1.6,-0.6,-2.7,-6.8,0.3,x
COc1ccc(CNC(=O)Nc2cccc(Cl)c2)cc1,-0.3,-0.5,-3.2,-12.7,-10.9,x
C/C(=N\NC(=O)Cc1ccc(Cl)cc1)c1cccc(NC(=O)c2cccnc2)c1,-1.9,1.3,-0.3,1.1,7.4,x
COc1cccc(C(=O)/C=C/Nc2ccc(S(=O)(=O)Nc3onc(C)c3C)cc2)c1,-3.8,3.0,43.2*,-1.8,19.9,6.5
O=C(Nc1ccccn1)c1csc2c1CCCC2,2.7,0.5,2.0,-1.9,0.1,x
Cc1cc([N+](=O)[O-])ccc1NC(=O)Cc1ccc(F)cc1,-0.7,-1.2,117.4*,-5.5,17.5,1.3
Cc1sc2nc(CSC(C)C(=O)Nc3ccc(Cl)cn3)[nH]c(=O)c2c1C (stereo unspecified),2.4,-1.8,78.6*,2.3,7.4,59.6*
SMILES,DNMT1 inh,LMPTP inh,STEP block,Scp-1 inhibitor,Rpn11 inh,STEP inh conf
C#CC(C)OCC1CNC(=S)O1 (stereo unspecified),3.6,-1.0,0.6,x,-5.2,x
O=C(c1cc(-c2cccc(Cl)c2)nc2ccccc12)N1CCN(c2ccccn2)CC1,-1.8,6.2,1.4,0.0,2.0,x
COc1cc(OC)c(NS(=O)(=O)c2ccc(Cl)c(C(=O)OC(C)C(=O)N3CCCC3)c2)cc1Cl (stereo unspecified),-3.1,-0.6,0.5,-2.3,2.5,x
N#Cc1ccc(C(=O)N2CCC3CC2c2cc(-c4ccccc4)ccc23)cc1 (stereo unspecified),0.9,2.4,69.9*,-8.3,0.0,20.7
CCN(C1=NS(=O)(=O)c2ccccc21)N(CC)S(=O)(=O)c1ccc(C)cc1,-4.8,0.8,72.9*,-8.0,13.6,4.1
Cc1ccc(NC(=O)C(c2ccccc2)N2CCN(CC(=O)N3CCOCC3)CC2)cc1Cl (stereo unspecified),23.4,7.0,46.3*,48.5,-5.1,-9.7
COc1ccc2ccc(OC)c(/C=N/NC(=O)c3cc4ccccc4o3)c2c1,-9.6,6.2,-0.1,x,13.2,x
O=C(CC(=O)c1cccc([N+](=O)[O-])c1)Nc1ccccc1Cl,-4.0,-1.5,120.1*,-7.0,-13.8,-0.2
COc1ccc(NC(=S)NCCCN2CCCC2)cc1Cl,0.4,-1.9,89.9*,-16.9,-0.3,41.2*
Cc1ccc(C(=O)N/N=C\c2ccc(OC(=O)c3cccc(F)c3)cc2)cn1,2.7,61.7*,82.1*,7.6,5.8,-5.4
COc1ccccc1NS(=O)(=O)c1cc(NC(=O)c2sccc2C)ccc1N1CCCC1,-6.6,4.0,97.8*,-6.9,18.8,93.4*
Cn1c(SCC(=O)N/N=C/C=C\c2ccccc2[N+](=O)[O-])nc2ccccc21,-1.0,-0.6,1.3,1.7,2.5,x
COc1ccccc1-c1cnc(C(O)c2c(C)cc(C)cc2C)[nH]1 (stereo unspecified),-4.7,0.2,-1.2,x,2.5,x
COCCn1c(SCC(=O)Nc2ccc3[nH]c(=O)[nH]c3c2)nc2ccccc2c1=O,1.9,-2.2,38.2*,-15.5,1.3,3.2
COCCn1c(SCCN2CCOCC2)nc2c1c(=O)[nH]c(=O)n2C,-1.9,-2.4,60.4*,2.4,-2.3,28.7
O=C(Nc1ccccc1-c1ccccc1)c1ccccc1,1.8,-0.2,-5.2,-2.0,1.3,x
O=C(Nc1cccc2c(=O)[nH][nH]c(=O)c12)c1ccc([N+](=O)[O-])cc1,29.7,20.8,56.7*,x,-34.1,47.0*
CCOc1ccc(/C=N/NC(=O)c2[nH]c3ccc(C)cc3c2C)cc1,-6.6,30.4,79.7*,-4.5,4.9,6.3
CCCCNC(=O)c1nc(C2CCN(S(=O)(=O)c3ccc(OC(F)(F)F)cc3)CC2)oc1-c1ccccc1,x,1.2,x,x,x,x
CCCCn1c(NCc2ccccc2NS(=O)(=O)c2ccc(C)cc2)nc2ccccc21,-2.3,3.8,2.5,8.0,1.1,x
S=C(NCCCN1CCOCC1)Nc1ccc(Cl)cc1Cl,0.7,-8.1,42.4*,-12.9,-4.1,9.4
CCCN(CC(=O)Nc1ccccc1OC)C(=O)Cc1ccc2c(c1)CCC2,-3.2,-0.1,71.4*,-4.9,-0.8,45.8*

# Screening results (PubChem BioAssay)
